Results reported in publication PMC5030192 (International journal of pharmaceutics, 2016).
Converted amounts (≈) assume the structure as drawn. Square brackets hold non-standard residues; d marks the D form. Peptide text beside a SMILES is read from it. Sar = CNCC(=O)O

Key:
PepT1 = assay: [3H]-GlySar uptake, interaction with peptide transporter; assay type: cell-based
Procedure, shortened: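 Monolayers grown to 80–90% confluency (6–7 days after seeding 3 × 10⁶ cells) were washed thrice in DPBS pH 7.4 at 37°C. They were then incubated 30 min at 37°C with [3H]-GlySar in DPBS plus test compound (25µM) or cold GlySar (10mM). Ice-cold stop wash, lysis in 0.1% Triton-X/0.3% NaOH overnight, scintillation counting; uptake normalised to protein. n=4, mean ± S.D., Student t-test.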

[1] = Solubility studies in distilled deionized water; assay type: physicochemical; details: thermodynamic from solid
[2] = ref Patel, 2014, cited from earlier work
PHT1 = assay: [3H]-His uptake, interaction with peptide/histidine transporter; assay type: cell-based; details: 25µM; MDCK-MDR1, MDCK-MRP2, Caco-2
P-gp = P-gp (Homo sapiens, UniProt P08183); assay: [3H]-LPV cellular uptake in MDCK-MDR1 cells; assay type: cell-based
MDCKII-WT cells = assay: MTS based cytotoxicity assay
MRP2 = MRP2 (Homo sapiens, UniProt Q92887); assay: [3H]-LPV cellular uptake in MDCK-MRP2 cells; assay type: cell-based
MRP2, sequence (Q92887 whole entry): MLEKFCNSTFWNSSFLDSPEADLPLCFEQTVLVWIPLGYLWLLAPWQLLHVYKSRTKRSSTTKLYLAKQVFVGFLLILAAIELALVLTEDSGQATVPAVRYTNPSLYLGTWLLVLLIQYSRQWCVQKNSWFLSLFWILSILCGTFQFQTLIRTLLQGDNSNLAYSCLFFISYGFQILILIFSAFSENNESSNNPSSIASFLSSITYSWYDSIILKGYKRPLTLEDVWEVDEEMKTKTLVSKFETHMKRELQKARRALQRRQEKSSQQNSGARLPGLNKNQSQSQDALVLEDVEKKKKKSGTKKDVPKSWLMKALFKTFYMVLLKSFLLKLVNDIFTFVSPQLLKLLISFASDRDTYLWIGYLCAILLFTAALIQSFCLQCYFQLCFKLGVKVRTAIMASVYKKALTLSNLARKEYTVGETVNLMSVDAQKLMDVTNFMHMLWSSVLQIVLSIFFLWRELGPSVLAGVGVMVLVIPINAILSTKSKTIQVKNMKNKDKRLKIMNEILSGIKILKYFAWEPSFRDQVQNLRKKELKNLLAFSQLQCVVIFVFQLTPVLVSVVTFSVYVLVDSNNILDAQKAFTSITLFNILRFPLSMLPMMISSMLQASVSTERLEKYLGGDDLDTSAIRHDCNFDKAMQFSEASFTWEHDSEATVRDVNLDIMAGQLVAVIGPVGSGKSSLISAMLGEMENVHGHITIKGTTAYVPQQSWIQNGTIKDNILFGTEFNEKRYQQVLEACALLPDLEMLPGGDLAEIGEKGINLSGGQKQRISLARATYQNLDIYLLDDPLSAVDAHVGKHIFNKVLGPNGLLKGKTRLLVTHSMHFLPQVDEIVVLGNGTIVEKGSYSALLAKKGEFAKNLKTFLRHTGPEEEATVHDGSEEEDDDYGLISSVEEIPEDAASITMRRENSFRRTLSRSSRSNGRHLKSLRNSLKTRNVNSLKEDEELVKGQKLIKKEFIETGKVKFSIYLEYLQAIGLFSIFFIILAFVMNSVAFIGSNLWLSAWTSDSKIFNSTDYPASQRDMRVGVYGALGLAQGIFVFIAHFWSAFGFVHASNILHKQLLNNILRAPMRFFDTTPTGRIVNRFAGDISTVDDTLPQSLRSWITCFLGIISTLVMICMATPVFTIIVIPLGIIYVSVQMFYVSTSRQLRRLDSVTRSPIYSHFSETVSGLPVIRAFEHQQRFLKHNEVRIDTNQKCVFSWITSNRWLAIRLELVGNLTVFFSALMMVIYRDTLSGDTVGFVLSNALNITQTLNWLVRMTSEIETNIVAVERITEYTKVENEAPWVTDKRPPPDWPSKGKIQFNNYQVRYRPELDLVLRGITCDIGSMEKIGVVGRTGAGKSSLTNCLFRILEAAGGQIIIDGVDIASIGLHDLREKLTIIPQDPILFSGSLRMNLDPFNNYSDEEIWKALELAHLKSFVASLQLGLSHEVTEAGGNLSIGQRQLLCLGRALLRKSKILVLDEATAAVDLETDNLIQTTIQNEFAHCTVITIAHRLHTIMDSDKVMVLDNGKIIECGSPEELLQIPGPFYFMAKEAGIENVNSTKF

P-gp, sequence (P08183 whole entry): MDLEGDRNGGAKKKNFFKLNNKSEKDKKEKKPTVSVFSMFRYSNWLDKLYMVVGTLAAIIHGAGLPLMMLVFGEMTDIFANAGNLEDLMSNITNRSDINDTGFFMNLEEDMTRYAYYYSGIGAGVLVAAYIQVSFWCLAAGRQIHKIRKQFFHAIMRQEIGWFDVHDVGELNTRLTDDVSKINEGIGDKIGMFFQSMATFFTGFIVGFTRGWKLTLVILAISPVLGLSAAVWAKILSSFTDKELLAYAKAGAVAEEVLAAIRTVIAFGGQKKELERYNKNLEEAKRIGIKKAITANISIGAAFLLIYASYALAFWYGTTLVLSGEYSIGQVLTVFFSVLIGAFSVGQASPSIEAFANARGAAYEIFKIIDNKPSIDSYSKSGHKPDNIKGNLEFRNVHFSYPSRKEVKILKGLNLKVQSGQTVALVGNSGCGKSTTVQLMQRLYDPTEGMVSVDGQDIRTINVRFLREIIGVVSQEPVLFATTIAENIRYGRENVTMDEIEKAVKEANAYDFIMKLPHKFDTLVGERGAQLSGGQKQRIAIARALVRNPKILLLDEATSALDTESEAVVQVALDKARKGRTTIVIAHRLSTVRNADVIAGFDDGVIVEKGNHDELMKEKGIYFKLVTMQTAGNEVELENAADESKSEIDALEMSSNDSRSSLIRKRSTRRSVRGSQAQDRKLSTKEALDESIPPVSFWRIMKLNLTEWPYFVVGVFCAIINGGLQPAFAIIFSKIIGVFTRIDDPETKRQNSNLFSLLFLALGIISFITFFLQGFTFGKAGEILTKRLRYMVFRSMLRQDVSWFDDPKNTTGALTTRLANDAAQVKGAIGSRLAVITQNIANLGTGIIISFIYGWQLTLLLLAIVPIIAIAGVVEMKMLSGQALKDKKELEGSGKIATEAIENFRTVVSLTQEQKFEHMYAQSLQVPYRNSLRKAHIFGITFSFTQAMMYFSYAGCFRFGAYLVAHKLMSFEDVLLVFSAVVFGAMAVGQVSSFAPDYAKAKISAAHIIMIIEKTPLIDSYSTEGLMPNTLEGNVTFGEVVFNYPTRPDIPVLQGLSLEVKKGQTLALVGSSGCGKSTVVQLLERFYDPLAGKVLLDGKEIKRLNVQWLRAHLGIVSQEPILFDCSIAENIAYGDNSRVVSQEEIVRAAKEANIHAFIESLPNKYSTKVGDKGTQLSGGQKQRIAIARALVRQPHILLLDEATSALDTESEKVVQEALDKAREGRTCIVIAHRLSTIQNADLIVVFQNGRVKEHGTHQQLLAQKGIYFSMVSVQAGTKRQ

CN(CC(=O)O)C(=O)CN [GlySar, Glycylsarcosine] (H-Gly-[Sar]-OH)
reduction in [3H]-GlySar uptake (PepT1; all cell lines (MDCK-MDR1, MDCK-MRP2, Caco-2), prodrug 25µM, cold GlySar 10mM): 75%

Cc1cccc(C)c1OCC(=O)N[C@@H](Cc1ccccc1)[C@@H](O)C[C@H](Cc1ccccc1)NC(=O)[C@H](C(C)C)N1CCCNC1=O [LPV, Lopinavir]
solubility at 24 h [1]: 49 ± 3 µg/mL (≈ 77.9 µM)
mean residential time (MRT) ([2]; LPV itself dosed orally, rats): 3.13 h
mean residential time (MRT) of regenerated LPV ([2]; regenerated after oral Val-Ile-LPV, rats): 10.1 h
Area under the curve (AUC) of administered compound ([2]; single oral dose, Sprague Dawley rats): 177 ± 5 µmol·min/L
variation in [3H]-L-His uptake in presence of compound (PHT1): no such variation
variation in [3H]-GlySar uptake in presence of compound (PepT1; 25µM, MDCK-MDR1, MDCK-MRP2, Caco-2): no such variation
[3H]-LPV uptake with increasing concentrations of unlabelled compound (P-gp): dramatically elevated
reduction in number of viable cells (MDCKII-WT cells; 100 µM, 4h incubation, MDCK-WT cells): Approximately 13%
reduction in number of viable cells / cell viability (MDCKII-WT cells; 200 µM, 4h incubation, MDCK-WT cells): ~36%
Cytotoxicity (MDCKII-WT cells; 5–50 µM, 4h incubation, MDCK-WT cells): no cytotoxic effects
[3H]-LPV uptake with increasing concentrations of unlabelled compound (MRP2): dramatically elevated

CC(C)(C)CC(C)(C)c1ccc(OCCO)cc1 [Triton-X]
decrease in absorbance compared to negative control (MDCKII-WT cells; 0.1% Triton-X, positive control): about 70%
